Test system in the first series: not listed separately
As to the kind of experiment: Cytotoxicity against human MCF7 cells after 48 hrs by MTT assay. In kind it is cell-based.
Conditions: not given
A general note: Tetrazolium assays rely on reduction of a dye to a coloured formazan, in cell work by metabolically active cells.
The CC50 is the concentration at which the toxic effect on the cells reaches its halfway point. Read a high CC50 as better tolerance by the cells. Compound `COc1ccc2c(c1)C(=O)C(c1ccc(Cl)c(Cl)c1)=[N+]2[O-]` returned a CC50 at 48 h of 8100 nM.

In the case of `CCC1=[N+]([O-])c2cc3c(cc2C1=O)OCO3`, the 50% cytotoxic concentration (CC50) at 48 h was 59000 nM.

As for `COc1ccc(C2=[N+]([O-])c3cc(OC)ccc3C2=O)cc1`, the CC50 at 48 h is 8800 nM.

In the case of `O=C1C(c2ccc([N+](=O)[O-])cc2)=[N+]([O-])c2ccccc21`, the CC50 at 48 h was 2800 nM.

Take `O=C1C(c2ccc(F)cc2)=[N+]([O-])c2ccccc21`: the CC50 at 48 h is 8700 nM.

For `O=C1C(c2ccc(Cl)cc2)=[N+]([O-])c2ccccc21`, the CC50 at 48 h was 17800 nM.

On to `O=C1C(c2ccc(Cl)cc2)=[N+]([O-])c2cc(C(F)(F)F)ccc21`, for which the CC50 at 48 h came to 3100 nM.

As to `COc1ccc2c(c1)C(=O)C(c1ccc(NC(C)=O)cc1)=[N+]2[O-]`, the cytotoxic concentration (CC50) at 48 h worked out at 7400 nM.

`CCc1ccc(C2=[N+]([O-])c3ccccc3C2=O)cc1`: the CC50 at 48 h was more than 39800 nM.

In turn, `COc1ccc2c(c1)C(=O)C(c1ccc(N)cc1)=[N+]2[O-]` came in with a CC50 at 48 h of 12700 nM.

The compound `COc1ccc2c(c1)C(=O)C(c1ccc(Cl)cc1Cl)=[N+]2[O-]` gave a CC50 at 48 h of more than 31000 nM.

As to `COc1ccc(C2=[N+]([O-])c3cc(C(F)(F)F)ccc3C2=O)cc1`, the CC50 at 48 h was 7900 nM.

In the case of `COc1ccc(C2=[N+]([O-])c3cc([N+](=O)[O-])ccc3C2=O)cc1`, half-maximal cytotoxicity (CC50 at 48 h) was put at 21800 nM.

With `O=C1C(c2ccsc2)=[N+]([O-])c2cc(Cl)ccc21`, the CC50 at 48 h amounted to 4900 nM.

`COc1ccc2c(c1)C(=O)C(c1ccc(Cl)c(C)c1)=[N+]2[O-]`: the CC50 at 48 h turned out to be 10300 nM.

Take `CC(C)CC1=[N+]([O-])c2ccccc2C1=O`: the CC50 at 48 h turned out to be 43100 nM.

Compound `COc1ccc2c(c1)C(=O)C(c1ccc(C(C)=O)cc1)=[N+]2[O-]` yielded a CC50 at 48 h of 40200 nM.

The compound `COc1ccc2cc(C3=[N+]([O-])c4cc5c(cc4C3=O)OCO5)ccc2c1` displayed a half-maximal cytotoxic concentration (CC50) at 48 h of 25600 nM.

For the next series, the system named is Plasmodium falciparum. As to the kind of experiment: Antimalarial activity against chloroquine-resistant Plasmodium falciparum FcB1 assessed as [3H]hypoxanthine incorporation after 48 hrs by beta-counter. The conditions noted are these: FcB1/Columbia. Type of series: functional, organism-based. The method in brief: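 Primary assay (Toulouse) on FcB1 cultured in RPMI with 25 mM HEPES and 10% human serum, O RBCs. Serial dilutions in triplicate, 2% parasitaemia, 2% haematocrit, 48 h at 37 °C, 5% CO2. [3H]-hypoxanthine added at 24 h, freeze-thaw harvest, β-counting. IC50 by linear regression on the linear segment of the semilog inhibition curve. Three independent repeats.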
The term IC50 denotes the concentration needed to halve the response being measured. With `O=C1C(c2ccccc2)=[N+]([O-])c2cc3c(cc21)OCO3`, the IC50 came to 12700 nM.

For `COc1ccc2cc(C3=[N+]([O-])c4cc(OCc5ccccc5)ccc4C3=O)ccc2c1`, the IC50 turned out to be 730 nM.

`COc1ccc2c(c1)C(=O)C(c1ccc(Cl)c(Cl)c1)=[N+]2[O-]`: the IC50 came out at 100 nM.

As to `CCC1=[N+]([O-])c2cc3c(cc2C1=O)OCO3`, the IC50 was 3560 nM.

For `COc1ccc(C2=[N+]([O-])c3cc(OC)ccc3C2=O)cc1`, the IC50 was determined as 106 nM.

For `O=C1C(c2ccc([N+](=O)[O-])cc2)=[N+]([O-])c2ccccc21`, the IC50 was 56 nM.

`COc1cc2c(cc1OC)[N+]([O-])=C(c1ccc(C)cc1)C2=O`: the IC50 came to 265 nM.

In the case of `O=C1C(c2ccc(F)cc2)=[N+]([O-])c2ccccc21`, the IC50 was determined as 120 nM.

Turning to `O=C1C(c2ccc(Cl)cc2)=[N+]([O-])c2ccccc21`, the IC50 is 272 nM.

`O=C1C(c2ccc(Cl)cc2)=[N+]([O-])c2cc(C(F)(F)F)ccc21`: the IC50 is 186 nM.

As for `O=C1C(c2ccc(F)cc2)=[N+]([O-])c2cc3c(cc21)OCO3`, the IC50 turned out to be 1710 nM.

In the case of `COc1ccc2c(c1)C(=O)C(c1ccc(NC(C)=O)cc1)=[N+]2[O-]`, the half-inhibitory concentration (IC50) is 400 nM.

With `CCc1ccc(C2=[N+]([O-])c3ccccc3C2=O)cc1`, the IC50 was determined as 2750 nM.

Regarding `COc1ccc2c(c1)C(=O)C(c1ccc(N)cc1)=[N+]2[O-]`, the IC50 amounted to 24 nM.

Regarding `COc1ccc2c(c1)C(=O)C(c1ccc(Cl)cc1Cl)=[N+]2[O-]`, the IC50 stood at 227 nM.

Turning to `COc1ccc2c(c1)C(=O)C(c1ccccc1Cl)=[N+]2[O-]`, the IC50 is 1130 nM.

As for `COc1ccc(C2=[N+]([O-])c3cc(C(F)(F)F)ccc3C2=O)cc1`, the IC50 amounted to 135 nM.

For the compound `COc1ccc(C2=[N+]([O-])c3cc([N+](=O)[O-])ccc3C2=O)cc1`, the IC50 worked out at 345 nM.

For `COc1cc2c(cc1OC)[N+]([O-])=C(c1ccccc1)C2=O`, the IC50 was found to be 1890 nM.

As for `O=C1C(c2ccsc2)=[N+]([O-])c2cc(Cl)ccc21`, the IC50 was determined as 130 nM.

Regarding `COc1ccc2c(c1)C(=O)C(c1ccc(Cl)c(C)c1)=[N+]2[O-]`, the IC50 was determined as 3 nM.

Take `CC(C)CC1=[N+]([O-])c2ccccc2C1=O`: the half-maximal inhibitory concentration (IC50) is more than 4500 nM.

As for `COc1ccc2c(c1)C(=O)C(c1ccc(C(C)=O)cc1)=[N+]2[O-]`, the IC50 was 256 nM.

Test system in another series: not listed separately
As to the kind of experiment: Selectivity index, ratio of CC50 for human MCF7 cells to IC50 for chloroquine-resistant Plasmodium falciparum FcB1. In kind it is functional.
Conditions: not given
The method in brief: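 XTT 0.5 mg/mL added for 180 min, formazan read at 450 nm, value taken from dose–response curves, two experiments in triplicate. This CC50 is divided by the FcB1 IC50 to give the index.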
For the compound `COc1ccc2c(c1)C(=O)C(c1ccc(Cl)c(Cl)c1)=[N+]2[O-]`, the “Ratio CC50/IC50” value was determined as 81.

In the case of `CCC1=[N+]([O-])c2cc3c(cc2C1=O)OCO3`, the “Ratio CC50/IC50” value came out at 16.

`COc1ccc(C2=[N+]([O-])c3cc(OC)ccc3C2=O)cc1`: the “Ratio CC50/IC50” value turned out to be 83.3.

Turning to `O=C1C(c2ccc(F)cc2)=[N+]([O-])c2ccccc21`, the “Ratio CC50/IC50” value worked out at 72.5.

In the case of `O=C1C(c2ccc(Cl)cc2)=[N+]([O-])c2ccccc21`, the “Ratio CC50/IC50” value is given as 66.

Regarding `O=C1C(c2ccc(Cl)cc2)=[N+]([O-])c2cc(C(F)(F)F)ccc21`, the “Ratio CC50/IC50” value is 16.5.

Regarding `COc1ccc2c(c1)C(=O)C(c1ccc(NC(C)=O)cc1)=[N+]2[O-]`, the “Ratio CC50/IC50” value was 18.5.

`CCc1ccc(C2=[N+]([O-])c3ccccc3C2=O)cc1`: the “Ratio CC50/IC50” value is given as more than 14.

Consider `COc1ccc2c(c1)C(=O)C(c1ccc(N)cc1)=[N+]2[O-]`, for which the “Ratio CC50/IC50” value came out at 528.

Take `COc1ccc2c(c1)C(=O)C(c1ccc(Cl)cc1Cl)=[N+]2[O-]`: the “Ratio CC50/IC50” value is listed as more than 136.

Regarding `COc1ccc(C2=[N+]([O-])c3cc(C(F)(F)F)ccc3C2=O)cc1`, the “Ratio CC50/IC50” value worked out at 58.8.

As for `COc1ccc(C2=[N+]([O-])c3cc([N+](=O)[O-])ccc3C2=O)cc1`, the “Ratio CC50/IC50” value came to 63.2.

As to `O=C1C(c2ccsc2)=[N+]([O-])c2cc(Cl)ccc21`, the “Ratio CC50/IC50” value turned out to be 38.

In the case of `COc1ccc2c(c1)C(=O)C(c1ccc(Cl)c(C)c1)=[N+]2[O-]`, the “Ratio CC50/IC50” value is 3425.

`CC(C)CC1=[N+]([O-])c2ccccc2C1=O`: the “Ratio CC50/IC50” value is on record as less than 9.

The values are drawn from ChEMBL document CHEMBL1156797, “Synthesis and antiplasmodial activity of new indolone N-oxide derivatives” (J Med Chem, 2010).
